Data set [1] in a line: Stability in artificial intestinal juice. The note with it: simulated gi fluid. Type of data set: physicochemical.
The next data set has as its system H22. Kind of data set: Antitumor activity against mouse H22 cells xenografted in Kunming mouse assessed as reduction of pulmonary metastatic nodes in lungs at 60 mg/kg, po qd for 14 days. Also on record: dose 60 mg/kg. Type of data set: functional, organism-based.
For a further data set, the system named is PC-3. Briefly: Antiproliferative activity against human PC3 cells after 48 hrs by MTT assay. It is filed as functional, cell-based. As to conditions: PC-3, 48 h. A general note: Formazan colour is commonly taken as a measure of viable cells.
The subject of data set [2] is MDA-MB-231. Kind of data set: Cell cycle arrest in human MDA-MB-231 cells assessed as accumulation at G2 phase at 2 to 5 uM after 48 hrs using propidium iodide staining by flow cytometric analysis. It is filed as functional, cell-based. An outline of the steps:
(§1)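 MDA-MB-231 cells were seeded at 4 × 10^5 per well and incubated overnight, then treated for 48 h. Cells were fixed overnight in 70% ethanol phosphate buffer and washed twice with PBS. They were treated with DNase-free RNase A (1 mg/mL) for 30 min, then stained with propidium iodide for 30 min in the dark at room temperature. DNA content was read by FACScan flow cytometry.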
Background: A flow cytometer gives signals particle by particle.

The test system of data set [3] is MDA-MB-231. Kind of data set: Cell cycle arrest in human MDA-MB-231 cells assessed as accumulation at G1 phase at 0.5 uM after 48 hrs using propidium iodide staining by flow cytometric analysis. It is filed as functional, cell-based. The procedure, abridged: as §1
Data set [4] concerns MDA-MB-231. Kind of data set: Antitumor activity against human MDA-MB-231 cells xenografted in BALB/c nu mouse assessed as tumor growth inhibition administered as ip qd for 19 days. It is filed as functional, organism-based. An outline of the steps: (§2)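 Female athymic BALB/c-nu mice, 5–6 weeks old, were inoculated subcutaneously in the right flank with RPMI1640/10% FBS-cultured tumor cells (5 × 10^6 for MDA-MB-231). At about 100 mm3 (~10 days), mice were randomized 6 per group and dosed orally or intraperitoneally for 19 days. Vehicle controls received PBS containing DMSO. TGI = (control − treated mean tumor weight)/control mean tumor weight, at end of treatment.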
For orientation: Xenograft models place foreign cells or tissue in a host animal.

Data set [5] relates to HCT-116. Kind of data set: Antitumor activity against human HCT116 cells xenografted in BALB/c nu mouse assessed as tumor growth inhibition at 90 mg/kg, po qd for 19 days relative to control. Type of data set: functional.
Data set [6] concerns HCT-116. Briefly: Antitumor activity against human HCT116 cells xenografted in BALB/c nu mouse assessed as tumor growth inhibition at 60 mg/kg, po qd for 19 days relative to control. Type of data set: functional. An outline of the steps:
as §2

For another data set, the system named is Mus musculus. Briefly: Toxicity in human HCT116 cells xenografted BALB/c nu mouse assessed as change in body weight at 60 mg/kg, po qd for 19 days. Type of data set: organism-based, HCT-116. On the set-up: dose 60 mg/kg, route oral. The note with it: in vivo, 456 h. An outline of the steps:
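Female BALB/c-nu mice, 5–6 weeks old, bearing subcutaneous right-flank xenografts. Mice were randomized 6 per group at about 100 mm3 tumor size. Dosing was oral or intraperitoneal for 19 days; controls received an equal volume of PBS containing DMSO. Body weight was monitored regularly during treatment, and tumors were measured by caliper every three days.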

The target in a further data set is Histone deacetylase. Kind of data set: Inhibition of HDAC in human HeLa cell nuclear extracts using Boc-Lys (acetyl)-AMC as substrate after 30 mins by fluorescence assay. It is filed as protein assay. The procedure, abridged:
(§3)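 Enzyme (HeLa nuclear extract, HDAC6 or HDAC8) preincubated 5 min with a series of compound concentrations. Fluorogenic Boc-Lys(acetyl)-AMC substrate then added and incubated 37 °C for 30 min. Reaction stopped with developer containing trypsin and TSA, 20 min at 37 °C. Fluorescence read at ex 390/em 460 nm. Inhibition taken relative to control wells; IC50 from regression of concentration/inhibition data.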

Data set [7] deals with T1, Protein deacetylase HDAC6 (Homo sapiens, UniProt Q9UBN7).
T1 sequence (Q9UBN7 whole entry): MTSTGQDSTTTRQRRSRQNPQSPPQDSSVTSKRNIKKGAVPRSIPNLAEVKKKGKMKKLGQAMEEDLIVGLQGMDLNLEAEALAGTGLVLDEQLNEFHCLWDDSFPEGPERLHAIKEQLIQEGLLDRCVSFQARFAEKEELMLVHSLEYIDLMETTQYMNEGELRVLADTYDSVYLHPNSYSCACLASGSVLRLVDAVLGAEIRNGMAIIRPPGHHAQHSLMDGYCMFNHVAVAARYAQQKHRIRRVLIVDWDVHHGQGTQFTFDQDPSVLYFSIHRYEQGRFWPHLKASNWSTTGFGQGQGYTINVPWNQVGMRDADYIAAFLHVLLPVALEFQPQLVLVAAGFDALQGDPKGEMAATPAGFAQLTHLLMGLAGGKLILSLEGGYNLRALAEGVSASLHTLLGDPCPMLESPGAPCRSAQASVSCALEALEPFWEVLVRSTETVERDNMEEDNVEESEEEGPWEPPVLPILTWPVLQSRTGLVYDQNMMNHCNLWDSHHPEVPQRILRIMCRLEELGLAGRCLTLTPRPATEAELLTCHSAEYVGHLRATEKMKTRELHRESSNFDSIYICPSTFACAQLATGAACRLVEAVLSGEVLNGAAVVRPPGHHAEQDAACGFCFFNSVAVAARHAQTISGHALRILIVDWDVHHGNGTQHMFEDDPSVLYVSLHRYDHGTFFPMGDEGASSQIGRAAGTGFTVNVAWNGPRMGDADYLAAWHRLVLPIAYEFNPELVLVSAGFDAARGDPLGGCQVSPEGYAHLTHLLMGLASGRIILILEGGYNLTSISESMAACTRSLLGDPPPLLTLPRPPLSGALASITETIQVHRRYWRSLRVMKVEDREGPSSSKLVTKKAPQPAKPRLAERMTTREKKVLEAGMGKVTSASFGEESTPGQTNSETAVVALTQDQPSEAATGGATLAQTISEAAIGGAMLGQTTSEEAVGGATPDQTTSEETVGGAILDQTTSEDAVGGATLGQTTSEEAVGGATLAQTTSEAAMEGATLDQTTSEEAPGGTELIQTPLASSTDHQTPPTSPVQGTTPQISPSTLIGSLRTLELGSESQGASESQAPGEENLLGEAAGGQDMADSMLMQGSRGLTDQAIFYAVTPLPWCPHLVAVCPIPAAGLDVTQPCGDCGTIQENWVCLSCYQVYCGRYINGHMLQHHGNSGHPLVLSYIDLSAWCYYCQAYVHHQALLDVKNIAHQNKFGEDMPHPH
Kind of data set: Inhibition of HDAC6 using Boc-Lys (acetyl)-AMC as substrate after 30 mins by fluorescence assay. An outline of the steps: as §3

The test system of data set [8] is MDA-MB-231. Kind of data set: Antiproliferative activity against human MDA-MB-231 cells after 48 hrs by MTT assay. It is filed as functional, cell-based. The note with it: MDA-MB-231, 48 h. An outline of the steps: (§4)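 Cells kept in RPMI1640 with 10% FBS at 37 °C, 5% CO2. Cells were passaged into 96-well plates the day before dosing and left ≥4 h before compound addition. Exposure was 48 h, then 0.5% MTT for 4 h. Formazan was extracted with DMSO for 15 min and read at 570 nm. IC50 was derived from inhibition ratios; mean of three experiments.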

Another data set concerns HeLa. Kind of data set: Antiproliferative activity against human HeLa cells after 48 hrs by MTT assay. Type of data set: functional, cell-based. An outline of the steps:
as §4

In another data set the test system is HL-60. Briefly: Antiproliferative activity against human HL60 cells after 48 hrs by MTT assay. Type of data set: functional, cell-based. As to conditions: HL-60, 48 h. An outline of the steps: as §4
Setting [9] is: Mus musculus, HCT-116, 456 h, read-out: TGI.

The source made the active and inactive calls. No cut-off for these calls is given here.

In the case of `CC[C@H](C)[C@H](NC(=O)CC(C)(C)C)C(=O)N1Cc2cc(OCC(=O)NO)ccc2C[C@H]1C(=O)Nc1ccc(OC)cc1`, in [1], the Stability result was “Stable”. Besides, the result with H22, in the data set on MDA-MB-231 [2] and in the data set with MDA-MB-231 [3] was Active. Further, the 50% inhibitory concentration (IC50) with PC-3 was found to be 830 nM; against Histone deacetylase, 52 nM; in [7], 56 nM; in the data set with MDA-MB-231 [8] it was 580 nM; with HeLa, 56100 nM; in the data set with HL-60, 65800 nM. Also, the TGI result in the data set with MDA-MB-231 [4] was “Dose-dependent effect”. Also, the T/C in the data set on HCT-116 [5] was 53%; with HCT-116 [6] it was 85%. Also, the inhibition in vivo at 90 mg/kg in the data set on HCT-116 [5] (setting [9]) is 59%. In the data set with HCT-116 [6] (setting [9]), the inhibition in vivo at 60 mg/kg worked out at 32%. Moreover, the Activity result with Mus musculus is recorded as “Non-toxic”.

For orientation: IC50 means the concentration needed to halve the response being measured. Low values mean greater potency, high ones weaker potency. What is called T/C is the result in the treated group divided by that in the control group, in per cent.
